Laboratory results reported in ChEMBL document CHEMBL1125114, “Cardiotonic agents. 6. Histamine analogues as potential cardiovascular selective H2 agonists” (J Med Chem, 1990).
“And” between values parts separate entries of the source, which are not always exact repeats. Equal values may be shown once. The source made the active and inactive calls. The rule behind the calls is not given here.

Tests used:
[1] = Concentration which gives 20% increase in the force contraction in ferret papillary muscle; type: functional, Mustela putorius furo, Muscle tissue
Outline: (§1)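 Isolated ferret papillary muscle, force of contraction recorded over a dose-response range. C20 = concentration giving a 20% increase in contractile force. Single experiments reported individually; with three or more runs, mean and range given.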

[2] = organism: Mustela putorius furo; experiment: Concentration of compound which gives 20% increase in the force contraction in ferret papillary muscle; NR-Not reached; type: functional, tissue-based; conditions: Muscle tissue; outline: as §1
[3] = organism: Cavia porcellus; experiment: Contractile response of histamine at 0.5 ug/mL in guinea pig ileum; type: functional
Outline: (§2)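 Isolated guinea pig ileum, H1 activity. Value is the concentration giving 50% of the contractile response of histamine at 0.5 μg/mL, taken from dose-response curves. Reported as mean ± SEM of three separate dose-response determinations. Response sensitivity checked with mepyramine.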

[4] = system: Cavia porcellus; experiment: In vivo percent change in mean arterial pressure in guinea pig was determined at a dose of 10 mg/kg/hr; type: functional, Artery
Outline: (§3)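 Pentobarbital-anesthetized guinea pigs with stomach ligated to contain gastric fluid. After 30 min stabilization, blood pressure, heart rate, LVEDP and LV dP/dtmax were recorded at 1-min intervals. Compound given by iv infusion for 60 min, then monitored 10 min more. Gastric contents were titrated against 0.1 N NaOH. Value is the average maximum % change from control in the 10 min after infusion, mean ± SEM.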

[5] = organism: Mustela putorius furo; experiment: (§4) In vitro inotropy blocking studies in ferret papillary muscle in the presence of 10 uM cimetidine; B-Blocked; type: functional, tissue-based; conditions: Muscle tissue
[6] = dP/dt value of the compound; type: functional; parameters: unit not given here
[7] = organism: Mustela putorius furo; experiment: (§5) In vitro inotropy blocking studies in ferret papillary muscle in the presence of 100 uM nadolol; NB-Not Blocked; type: functional, tissue-based; conditions: Muscle tissue
Outline: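 Ferret papillary muscle inotropic dose-response curves repeated in the presence of each antagonist (nadolol at 100 μM). A rise in C20 of at least one order of magnitude was scored as a blocked response.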

[8] = system: Cavia porcellus; experiment: In vivo percent change in total acid secretion in guinea pig was determined at a dose of 10 mg/kg/hr; type: functional; outline: as §3
[9] = system: Rattus norvegicus; experiment: In vivo effect on gastric acid secretion in rat was determined after subcutaneous administration; type: functional; conditions: Stomach, sc
Outline: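 Rats, subcutaneous dosing, gastric acid secretion measured by the method of Hagiwara and co-workers. ED50 = dose giving a 50% increase in acid secretion over control. Mean ± SEM of three separate dose-response determinations.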

[10] = system: Cavia porcellus; experiment: In vivo percent change in heart rate in guinea pig was determined at a dose of 10 mg/kg/hr; type: functional; outline: as §3
[11] = organism: Cavia porcellus; experiment: Chronotropic effect of histamine at 5 ug/mL in guinea pig atrium; NR-Not reached; type: functional, Cardiac atrium
[12] = system: Cavia porcellus; experiment: In vivo percent change in air way overflow in guinea pig was determined at a dose of 10 mg/kg/hr; type: functional
[13] = system: Cavia porcellus; experiment: In vivo percent change airway overflow in guinea pig was determined at a dose of 75 mg/kg/h; type: functional
[14] = organism: Mustela putorius furo; experiment: as §5; type: functional, tissue-based; conditions: Muscle tissue; remark: listed apart in the source
Outline: (§6)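 Ferret papillary muscle dose-response repeated in the presence of 100 μM nadolol. A rise of at least 1 order of magnitude in the measured C20 was scored as a blocked inotropic response.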

[15] = system: Cavia porcellus; experiment: In vivo percent change in heart rate in guinea pig was determined at a dose of 75 mg/kg/h; type: functional; outline: as §3
[16] = organism: Mustela putorius furo; experiment: as §4; type: functional, tissue-based; conditions: Muscle tissue; remark: listed apart in the source
Outline: (§7)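 Ferret papillary muscle dose-response repeated in the presence of antagonist (cimetidine). A rise of at least 1 order of magnitude in the measured C20 was scored as a blocked inotropic response.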

[17] = system: Cavia porcellus; experiment: In vivo percent change in mean arterial pressure in guinea pig was determined at a dose of 75 mg/kg/h; type: functional, Artery; outline: as §3
[18] = organism: Cavia porcellus; experiment: Chronotropic effect of histamine at 5 ug/mL in guinea pig atrium; type: functional, Cardiac atrium
Outline: (§8)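 Spontaneously beating guinea pig right atria. Value is the concentration giving 50% of the chronotropic effect of histamine at 5 μg/mL, taken from dose-response curves. Reported as mean ± SEM of three separate dose-response determinations. Response sensitivity checked with cimetidine.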

[19] = system: Cavia porcellus; experiment: In vivo percent change total acid secretion in guinea pig was determined at a dose of 75 mg/kg/h; type: functional; outline: as §3
[20] = dp/dt value of the compound; type: functional; outline: as §3
[21] = Concentration of compound which gives 20% increase in the force contraction in ferret papillary muscle.; type: functional, Mustela putorius furo, Muscle tissue
Outline: (§9)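 Ferret papillary muscle force of contraction. C20 is the concentration giving a 20% increase in force. Values come from individual experiments; where three or more runs were done, the mean and range are given. NR means not reached.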

[22] = organism: Mustela putorius furo; experiment: In vitro inotropy blocking studies in ferret papillary muscle in the presence of 10 uM cimetidine; NB-Not Blocked; type: functional, tissue-based; conditions: Muscle tissue; outline: as §7
[23] = organism: Mustela putorius furo; experiment: In vitro inotropy blocking studies in ferret papillary muscle in the presence of 100 uM nadolol; B-Blocked; type: functional, tissue-based; conditions: Muscle tissue; outline: as §6
[24] = organism: Mustela putorius furo; experiment: Concentration of compound which gives 20% increase in the force contraction in ferret papillary muscle;NR- Not reached; type: functional, tissue-based; conditions: Muscle tissue; outline: as §9
[25] = organism: Mustela putorius furo; experiment: In vitro inotropy blocking studies in ferret papillary muscle in the presence of 100 uM nadolol; Blocked; type: functional, tissue-based; conditions: Muscle tissue; outline: as §6
[26] = organism: Cavia porcellus; experiment: In vitro chronotropic effect of histamine at 5 ug/mL in guinea pig atrium; type: functional; conditions: Cardiac atrium; outline: as §8
[27] = system: Cavia porcellus; experiment: In vivo percent change in heart rate in guinea pig was determined at a dose of 1 mg/kg/h; type: functional
[28] = system: Cavia porcellus; experiment: In vivo percent change in total acid secretion in guinea pig was determined at a dose of 1 mg/kg/h; type: functional
[29] = system: Cavia porcellus; experiment: In vivo percent change in mean arterial pressure in guinea pig was determined at a dose of 1 mg/kg/h; type: functional, Artery
[30] = system: Cavia porcellus; experiment: In vivo percent change in airway overflow in guinea pig was determined at a dose of 1 mg/kg/h; type: functional
[31] = organism: Cavia porcellus; experiment: In vitro contractile response of histamine at 0.5 ug/mL in guinea pig ileum; type: functional; outline: as §2
[32] = system: Cavia porcellus; experiment: In vivo percent change in total acid secretion in guinea pig was determined at a dose of 7.5 mg/kg/h; type: functional
[33] = system: Cavia porcellus; experiment: In vivo percent change in mean arterial pressure in guinea pig was determined at a dose of 7.5 mg/kg/h; type: functional, Artery
[34] = system: Cavia porcellus; experiment: In vivo percent change in airway overflow in guinea pig was determined at a dose of 7.5 mg/kg/h; type: functional
[35] = system: Cavia porcellus; experiment: In vivo percent change in heart rate in guinea pig was determined at a dose of 7.5 mg/kg/h; type: functional
[36] = system: Cavia porcellus; experiment: In vivo percent change in total acid secretion in guinea pig was determined at a dose of 30 mg/kg/h; type: functional; outline: as §3
[37] = system: Rattus norvegicus; experiment: In vivo effect on gastric acid secretion in rat was determined after subcutaneous administration; NC-No change; type: functional, organism-based; conditions: Stomach
Outline: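 Rats, subcutaneous dosing, gastric acid secretion stimulation. ED50 is the dose giving a 50% increase in acid secretion over control. Reported as mean ± SEM of three separate dose-response determinations.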

[38] = system: Cavia porcellus; experiment: In vivo percent change in heart rate in guinea pig was determined at a dose of 30 mg/kg/h; type: functional; outline: as §3
[39] = system: Cavia porcellus; experiment: In vivo percent change in airway overflow in guinea pig was determined at a dose of 30 mg/kg/h; type: functional
[40] = Cavia porcellus, Ileum, read-out: EC50

Cc1[nH]cnc1CCNCCNC(=O)N1CCOCC1
C20 [1]: >90 uM l-1

c1ccc2c3c(ccc2c1)C(NCCc1c[nH]cn1)CCC3 (centres undefined)
C20 [1]: >10 uM l-1

Cc1[nH]cnc1CCNCCNC(=O)c1ccncc1
C20 [2]: Not reached

CN(CCc1c[nH]cn1)Cc1ccco1
EC50 [3]: 165 uM l-1
Change [4]: -22%
Activity [5]: Blocked
dP/dt [6]: -6
Activity [7]: Not blocked
Change [8]: 221%
ED50 [9]: 15.3 mg/kg
Change [10]: -8%
EC50 [11]: Not reached
C20 [1]: 6.7 uM l-1
Change [12]: 51%

CCCCCCCNCCc1c[nH]cn1
EC50 [3, 40]: 7.88 µM
Change [13]: 150%
ED50 [9]: 10.7 mg/kg
Activity [14]: Not blocked
Change [15]: 14%
Activity [16]: Blocked
Change [17]: 15%
EC50 ([18]; Cavia porcellus, Cardiac atrium, read-out: EC50): 71 µM
Change [19]: 220%
dP/dt [20]: 155
C20 [21]: 1 uM l-1

CCCCCCCN(C)CCc1c[nH]cn1
C20 [21]: >57 uM l-1

CN(CC/C=C/c1ccccc1)CCc1c[nH]cn1
Activity [22]: Not blocked
Activity [23]: Blocked

CC(=O)NCCNCCc1c[nH]cn1
C20 [1]: 46 uM l-1 and 85 uM l-1

COc1ccc(CCNCCc2c[nH]cn2)cc1OC
Activity [5]: Blocked
Activity [23]: Blocked

NC(C/C=C/c1ccccc1)CCc1c[nH]cn1 (centres undefined)
C20 [24]: Not reached

Cc1[nH]cnc1CCNCCN
C20 [2]: Not reached

c1coc(CNCCCc2c[nH]cn2)c1
C20 [1]: 33 uM l-1

CC(CCc1ccc(O)cc1)NCCc1c[nH]cn1 (centres undefined)
Activity [22]: Not blocked
Activity [23]: Blocked
C20 [1]: 2 uM l-1 and 5 uM l-1

O=C(NCCNCCc1c[nH]cn1)c1ccccc1
C20 [1]: >66 uM l-1

C(=C\c1ccccc1)/CCNCCc1c[nH]cn1
Activity [25]: Blocked
C20 [1]: 14 uM l-1 and 21 uM l-1

CN(C)CCCSC(=N)N [DIMAPRIT]
EC50 [26]: 4.6 µM
Activity [5]: Blocked
dP/dt [6]: 93
Activity [7]: Not blocked
Change [27]: 19%
Change [28]: 91%
ED50 [9]: 3.1 mg/kg
Change [29]: -25%
Change [30]: 11%
EC50 [31]: 10.4 µM

CCCCCCC(=O)NCCc1c[nH]cn1
Change [32]: 160%
EC50 [3, 40]: 50.6 µM
Change [33]: 33%
Change [34]: 197%
Activity [5]: Blocked
dP/dt [6]: 146
Activity [7]: Not blocked
ED50 [9]: 5.9 mg/kg
Change [35]: 41%
EC50 [11]: Not reached
C20 [1]: 7.3 uM l-1

NCCc1c[nH]cn1 [HISTAMINE]
EC50 [26]: 0.98 µM
ED50 [9]: 2.7 mg/kg
Activity [14]: inactive
Activity [16]: Active
EC50 [31]: 0.24 µM
dP/dt [20]: 132
C20 [21]: 0.42 uM l-1

NC(C/C=C/c1ccccc1)Cc1c[nH]cn1 (centres undefined)
EC50 [3, 40]: 7.23 µM
Activity [5]: Blocked
dP/dt [6]: 68
Change [36]: 169%
Activity [7]: Not blocked
ED50 [37]: inactive
Change [38]: 5%
Change [39]: 45%
EC50 [18]: 184 uM l-1
C20 [1]: 13 uM l-1

c1coc(CNCCc2c[nH]cn2)c1
Activity [23]: Blocked
C20 [1]: 27 uM l-1

CCCN(CCc1c[nH]cn1)C(C)CCc1ccc(O)cc1 (centres undefined)
Activity [5]: Blocked
Activity [23]: Blocked
C20 [1]: 4.9 uM l-1

O=C(c1ccccc1)N1CCC(NCCc2c[nH]cn2)CC1
C20 [1]: >27 uM l-1

Cc1[nH]cnc1CCNCCNC(=O)c1ccccc1
C20 [1]: 27 uM l-1

CC(CCc1ccc(O)cc1)N(C)CCc1c[nH]cn1 (centres undefined)
EC50 [3]: 128 uM l-1
Change [4]: 5%
Activity [22]: Not blocked
dP/dt [6]: 29
Change [8]: 22%
ED50 [37]: inactive
Activity [23]: Blocked
EC50 [11]: Not reached
C20 [1]: 0.13 uM l-1 and 0.16 uM l-1
Change [12]: 39%

CCN(CCc1c[nH]cn1)C(C)CCc1ccc(O)cc1 (centres undefined)
Activity [5]: Blocked
Activity [23]: Blocked
C20 [1]: 4 uM l-1 and 6 uM l-1

Cc1[nH]cnc1CCNCCNC(=O)c1ccc(NS(C)(=O)=O)cc1
C20 [1]: 20 uM l-1 and 40 uM l-1
